Source: PubChem
An excerpt weighted towards active compounds, which were near 2% of everything screened.
E-selectin induc: induces E-selectin expression in human endothelial cells | HUVEC E-selectin immunofluorescence imaging; normalized: neutral wells 0, TNF-alpha wells 100 | activation, % at 7.58 µM | 0.37% of 260,000 active | AID 686992;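 active = mean E-selectin-positive cell signal at least 10% of the positive control, reached in at least 60% of replicates, without over 20% cell loss; inconclusive = no rule given, readout overlaps actives, possibly toxicity-flagged; inactive = the rest, including those meeting only one limit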
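Assay system: HUVEC primary endothelial cells. Input: 3,000 HUVEC seeded per well. Doses: one compound dose added by pin transfer. Read-out basis: % PE-positive cells. Benchmarks: TNF-alpha high, DMSO low. Detection: immunofluorescence imaging. Buffer or medium: EGM-2, gelatin.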
DENV2 CPE: DENV2-induced cell death inhibition | 1.7% of 350,000 active | AID 651640 | DENV2-infected cells, cytopathic effect rescue, plate reader | CPE inhibition, % at 9.99 µM; in the data active = CPE inhibition above about 20%, passing the limit was not always enough; inconclusive = no clear call, values can overlap the other calls; tested in BHK-21 cells;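 also: 0% = median of neutral control wells and 100% = median of positive control wells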
S100A4 MyoIIA: blocks human S100A4 binding to myosin IIA peptide; S100A4/TAMRA-MyoIIA peptide fluorescence polarization; inhibition, % at 10.7 µM; 0.14% of 360,000 active; AID 652163;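 active = mean inhibition of at least 70% across replicates, with every replicate also reaching that level; inconclusive = mean inhibition reaches 70% but some replicates fall short; inactive = mean inhibition below 70%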
Target sequence (P26447 whole entry, looked up): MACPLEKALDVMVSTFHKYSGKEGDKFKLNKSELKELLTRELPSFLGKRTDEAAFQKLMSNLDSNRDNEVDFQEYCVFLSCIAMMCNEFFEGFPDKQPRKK
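Test system: S100A4 monomer protein; Medium: HEPES pH 7.2 with CaCl2, KCl, NaCl, DTT, Triton; Probe or stimulus: TAMRA-labelled myosin IIA heavy-chain peptide probe, 5 nM; Doses: one dose per compound; Times: polarization read 5 min after assay mix addition, stable 5–60 min; Benchmarks: neutral control DMSO, positive control TFP.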
Xi reactivation: reactivates the inactive X chromosome in mouse fibroblasts; AID 743238; 0.055% of 360,000 active; XiGFP mouse fibroblasts, % GFP-positive cells imaging, 3 d; cells co-treated with 5-aza-dC sensitizer; scaled so ellipticine positive control = 100%; activation, % at 7.58 µM;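 active = mean normalized replicate activation at least 10% and every replicate at or above 10%; inconclusive = only one of the two criteria met; inactive = mean below 10% and not all replicates reach 10%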;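 also: 0% = median of on-plate neutral control wells and 100% = ellipticine 6 µM median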
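System: 68-5-11 XiGFP fibroblast line | Buffer or medium: DMEM containing 5-aza-dC | Compound: Single point | Times: Compounds 3 days, fix/stain 15 min at room temperature | Benchmarks: Positive control ellipticine, 6 µM final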
Numbers without * were called inactive; u = inconclusive; x = no result given; ! = not active in a repeat.

SMILES | E-selectin induc | DENV2 CPE | S100A4 MyoIIA | Xi reactivation
C=C(C)[C@H]1CN[C@H](C(=O)O)[C@H]1CC(=O)O | 0 | -7 | 17 | 0
O=C(O)C(Br)CBr (stereo not drawn) | x | -9 | 100* | x
O=C(NP(=O)(N1CC1)N1CC1)c1cc(I)ccc1I | 0 | 12 | -1 | 0
NC(C(=O)O)c1cc(=O)[nH]o1 (stereo not drawn) | 84* | 2 | 2 | 0
O=[N+]([O-])c1ccc(Nc2ccccc2)cc1 | x | -4 | 6 | 0
CC(C)(C)c1o[nH]c(=O)c1CC(N)C(=O)O (stereo not drawn) | 0 | 11 | -4 | 0
COc1ccc(-c2ccc3c(c2)CN(C(=O)NC2CCCCC2)Cc2cnnn2-3)cc1 | 1 | 24* | -4 | 0
COc1ccc(C(c2c(O)c3ccccc3oc2=O)c2c(C)n(C)n(-c3ccccc3)c2=O)cc1 (stereo not drawn) | 5 | x | x | 0
COc1ccc(CCNC(C)CCc2ccc(OC)cc2)cc1 (stereo not drawn) | x | -3 | 2 | x
Cc1nc(C)c(C(=O)NN=Cc2ccc(N(CCCl)CCCl)cc2)s1 | 0 | -8 | 1 | 0
C[C@]12CC[C@@H](O)CC1=CCC1C2CC[C@@]2(C)C1CC[C@@H]2N (stereo partly drawn) | 1 | -9 | -1 | 0
O=C(Nc1ccc(C(F)(F)F)cc1)OC1CN2CCC1CC2 (stereo not drawn) | 0 | 39* | -4 | 0
COC(=O)C1C(c2ccc(C)cc2)CC2CCC1N2C (stereo not drawn) | x | 28* | -3 | x
N#Cc1cccc(-c2ccc([C@@H]3[C@@H](CO)N4CCCCN(C(=O)Cc5ccccc5)C[C@@H]34)cc2)c1 | 0 | 38* | 1 | 0
COc1ccc(C#Cc2ccc([C@@H]3[C@H](CO)N4CCCCN(C(=O)Cc5cccnc5)C[C@@H]34)cc2)cc1 | 0 | 27* | -14 | 0
O=C(O)[C@H]1[C@H](CO)[C@H]2Cn3c(ccc(-c4ccncc4)c3=O)[C@@H]1N2C(=O)C1CCCCC1 | 0 | -2 | 99* | 0
C=CCCC1(C2=CCCCC2)C(=O)NC(=O)NC1=O | 0 | 27* | 12 | 0
CC12CCC3C(CC=C4CC5(CCC43C)OCCO5)C1CCC2=O (stereo not drawn) | 1 | -1 | -2 | 0
COC(=O)C1=C(c2ccc(OC(F)(F)F)cc2)C[C@@H]2CC[C@H]1N2C(=O)N1CCCCC1 | 0 | 48* | 0 | 1
C[C@]12CCC(=O)C=C1C=C[C@@H]1[C@@H]2CC[C@@]2(C)[C@H]1CC[C@@]2(O)CCC(=O)O | 0 | -7 | 6 | 0
Cc1ccccc1-n1c(-c2ccc([N+](=O)[O-])cc2)nc2ccccc2c1=O | x | 10 | -20 | 0
COc1ccc2c(c1)C13CCN4CC5=CCOC6CC(=O)N2C1C6C5CC43 (stereo not drawn) | x | 71* | 1 | x
CCOc1ccc(CN2CCCC(C(=O)c3ccccc3OC)C2)cc1 (stereo not drawn) | 0 | -4 | 2 | 0
O=C(Cc1cccnc1)N1CCCCN2[C@H](CO)[C@H](c3ccc(/C=C/c4ccccc4)cc3)[C@H]2C1 | -1 | 25* | -1 | 0
COC(=O)[C@@H]1C[C@@]1(C)[C@@H](NP(=O)(c1ccccc1)c1ccccc1)c1ccccc1 | 1 | -6 | -13 | 0
SMILES | E-selectin induc | DENV2 CPE | S100A4 MyoIIA | Xi reactivation
c1ccc(Nc2ccc(Nc3ccccc3)cc2)cc1 | x | 41* | 5 | x
COc1cccc(-c2ccc([C@H]3[C@@H](CO)N4CCCCN(C(=O)Cc5ccncc5)C[C@@H]34)cc2)c1 | 0 | 27* | -7 | 0
O=C1NC(=O)C2(CCN(S(=O)(=O)c3ccccc3)CC2)C(=O)N1 | 0 | -9 | -16 | 0
COC(=O)[C@H]1N[C@H]2c3ccc(C4=CCCC4)c(=O)n3C[C@H]2[C@@H]1CO | 0 | 128* | -16 | 1
O=P(Nc1cccnc1)(Oc1ccccc1Cl)Oc1ccccc1Cl | -2 | 6 | 6 | 0
Cc1c(P(=S)(c2ccccc2)c2ccccc2)[n+]2ccccc2n1C | 0 | 73*! | 1 | 0
O=C(O)[C@H]1[C@H](CO)[C@H]2Cn3c(ccc(-c4ccncc4)c3=O)[C@@H]1N2C(=O)C1CCC1 | 0 | -3 | 13 | 0
Cn1cccc1CNCCc1ccc(F)cc1 | x | x | -2 | x
COc1ccc(CCNCc2cccn2C)cc1OC | 0 | 69* | 0 | 0
C[C@H]1CN([C@@H](C)CO)C(=O)c2c(c3ccccc3n2C)-c2ccccc2CO[C@H]1CN(C)C(=O)Oc1ccccc1 | 0 | 81* | 0 | 0
CC12CC3CC(C)(C1)CC(N)(C3)C2 | 0 | 5 | 6 | 0
O=c1[nH]c2ccccc2n1C1CCN(C(c2cc3ccccc3o2)c2nnnn2-c2ccc3c(c2)OCCO3)CC1 (stereo not drawn) | 0 | -12 | -6 | 0
CCOC(=O)[C@]12Cc3ccc(C)cc3[C@H]1N(C1CCCCC1)C(=O)c1cc(OC)ccc12 | 0 | 55* | 49 | 0
CCNC(=S)N1CCn2cccc2C1c1cccnc1 (stereo not drawn) | x | -5 | -7 | 0
C/C=C/c1ccc([C@H]2[C@@H](CO)N3CCCCN(C(=O)Cc4ccncc4)C[C@@H]23)cc1 | 0 | 140* | -1 | 0
COC(=O)C1=C(c2ccc3ccccc3c2)C[C@@H]2CC[C@H]1N2C(=O)N1CCOCC1 | 0 | -9 | 0 | 0
COC(=O)C1=C(c2ccccc2)C[C@@H]2CC[C@H]1N2C(=O)N1CCOCC1 | 0 | 38* | -2 | 0
COC(=O)C1=C(c2ccccc2)C[C@@H]2CC[C@H]1N2C(=O)N1CCC(C)CC1 | 0 | u | 8 | 0
CCOC(=O)[C@]12Cc3ccc(C)cc3[C@H]1N(C1CCCCC1)C(=O)c1ccccc12 | 0 | 3 | 13 | 0
N#Cc1ccc2nc(-c3ccc(CN4CCC(n5c(=O)[nH]c6ccccc65)CC4)cc3)c(-c3ccccc3)nc2c1 | -2 | 7 | 11 | 0
C[C@H](CO)N1C[C@H](C)[C@@H](CN(C)C(=O)Oc2ccccc2)OCc2ccccc2-c2c(n(C)c3ccccc23)C1=O | x | x | x | 0
Cc1ccc2n1Cc1cnnn1-c1ccccc1-2 | -1 | 0 | 1 | 0
OCC(Br)CBr (stereo not drawn) | x | -13 | 17 | x
O=C(Cc1cccnc1)N1CCCCN2[C@H](CO)[C@@H](c3ccc(/C=C/c4ccccc4)cc3)[C@H]2C1 | -1 | 1 | -1 | 0
O=c1[nH]c2ccccc2n1C1CCN(C(c2cccc3ccccc23)c2nnnn2-c2ccc3c(c2)OCCO3)CC1 (stereo not drawn) | 23 | 25* | -3 | 0
C[C@]12CC[C@@H](O)CC1=CCC1C2CC[C@@]2(C)C1C[C@@H](F)[C@H]2O (stereo partly drawn) | 0 | 33* | 5 | 0
